Only some compounds are listed: those with a hit (about 3.5% of all), similar ones and a draw of the others.
MrgX1 PAM – allosterically activates human MrgX1 receptor signaling; 310,000 tested, 0.63% active; Q96LB2; MrgX1-HEK293, Fluo-4 calcium flux, FDSS; stronger effect = higher value; B-score at 10 µM;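 active means plate-corrected calcium response at least 3 library SD above typical, normal starting fluorescence, not activating the receptor alone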;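 further: compound read alongside a low EC10 to EC30 dose of BAM8-22 agonist; peak minus trough fluorescence over baseline measured at the second addition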
Target sequence (Q96LB2 whole entry, looked up): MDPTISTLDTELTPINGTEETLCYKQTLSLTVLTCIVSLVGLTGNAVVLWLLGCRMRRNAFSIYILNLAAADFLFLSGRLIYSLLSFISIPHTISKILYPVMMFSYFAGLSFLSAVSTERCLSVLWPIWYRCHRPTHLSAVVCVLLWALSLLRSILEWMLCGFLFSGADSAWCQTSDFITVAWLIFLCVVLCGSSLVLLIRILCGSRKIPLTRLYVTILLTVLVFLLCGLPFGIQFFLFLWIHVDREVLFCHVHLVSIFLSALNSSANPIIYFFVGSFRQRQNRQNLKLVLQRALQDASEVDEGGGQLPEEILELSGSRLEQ
MrgX1 agonist – activates human MrgX1 receptor signaling. B-score at 10 µM. AID 588627. 310,000 tested, 0.44% active. MrgX1-HEK293 cells, Fluo-4 calcium fluorescence, agonist mode; stronger effect = higher value;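 active means calcium response B-score plate-corrected fluorescence ratio at least 3 library SD, with starting fluorescence B-score inside 5 SD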
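Test system: HEK293 cells stably expressing human MrgX1 receptor; Input: fifteen thousand cells per well; Dosing: compound delivered in addition one of three; Schedule: overnight seeding, then 1 h dark dye loading; Technique: Fluo-4 NW calcium fluorescence; Measure: B-scored fluorescence response ratio; Controls: positive and negative controls per plate.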
MrgX1 antag – blocks BAM8-22 activation of human MrgX1 receptor. MRGX1-HEK293 calcium flux, Fluo-4, BAM8-22 antagonism; stronger effect = lower value. B-score at 10 µM. 310,000 tested, 1.3% active. AID 588676;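 active means calcium-response B-score plate-corrected more than 3 library SD below zero, starting fluorescence within 5 deviations, no agonist response on first addition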;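 further: peak minus trough fluorescence over baseline after final BAM8-22 challenge near maximal dose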
RGS4 pot – potentiators or activators of RGS4 | HEK293 M3R/inducible RGS4, carbachol calcium flux Fluo4; stronger effect = lower value | 310,000 tested, 0.92% active | B-score at 10 µM;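 active means B-score of the integrated calcium signal more than 4 SD below the library mean, with starting fluorescence not abnormally high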;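 further: negative B-score means reduced calcium response which marks RGS4 activation or potentiation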
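Test system: HEK293 cells with stable M3R and inducible RGS4; also added: carbachol at ECmax as muscarinic agonist stimulus; schedule: dye loading 30 min 37 °C, buffer rest 30 min RT; technique: kinetic calcium fluorescence imaging with Fluo4-AM dye, 2 µM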
RGS4 block – inhibitors of human RGS4; HEK293 M3R/RGS4 inducible, Fluo-4 calcium flux; stronger effect = higher value; triggered by carbachol at its EC20; P49798; B-score at 10 µM; 310,000 tested, 0.45% active; AID 463165;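 active means B-score, a plate-corrected calcium signal, over three deviations above library mean, with baseline fluorescence within five deviations of library mean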;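 further: RGS4 expression induced by doxycycline in cells with stable M3 receptor; B-score is computed from the integrated fluorescence ratio over baseline after carbachol; higher B-score means a larger calcium signal and so more RGS4 inhibition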
Target sequence (P49798 whole entry, looked up): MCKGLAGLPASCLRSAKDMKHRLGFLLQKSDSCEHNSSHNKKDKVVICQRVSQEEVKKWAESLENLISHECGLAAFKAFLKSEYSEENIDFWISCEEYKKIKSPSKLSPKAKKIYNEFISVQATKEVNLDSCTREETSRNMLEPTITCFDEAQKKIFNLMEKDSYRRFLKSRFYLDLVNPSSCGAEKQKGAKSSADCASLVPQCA
RGS4 act valid – confirmation of RGS4 activators | shares compounds with RGS4 pot | HEK293 M3R/RGS4 inducible, carbachol calcium flux Fluo4 | inhibition, % at 10 µM | 1,100 tested, 89% active;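 active means inhibition above 3 SD of the buffer control wells, cut at about 41% in these data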;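 further: signal is the integrated peak-minus-minimum Fluo4 fluorescence over baseline ratio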
RGS4 act ctr – counter-screen for RGS4 activators: effect in non-induced cells; shares compounds with RGS4 pot; inhibition, % at 10 µM; HEK293 M3R non-induced RGS4, Fluo4 calcium flux; after carbachol challenge at its EC90; 1,100 tested, 82% active;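 active means inhibition exceeding 3 SD of buffer-only control wells, cut at about 26% in these data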;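 further: percent drop in integrated peak-minus-baseline over baseline Fluo4 ratio after carbachol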
Active calls of the source: *; i = inactive; . = no result shown; ! = not confirmed by another sample.

SMILES	MrgX1 PAM	MrgX1 agonist	MrgX1 antag	RGS4 pot	RGS4 block	RGS4 act valid	RGS4 act ctr
CCCC(O)(CCN1CCOCC1)c1ccc(Br)cc1 (configuration not stated)	i	i	i	-9*	i	91*	78*
Cc1nc2ccccn2c1-c1csc(Nc2cccc(O)c2)n1	.	.	.	-8.4*	i	57*	0
Cc1ccc(SCCSc2nc(C)cc(=O)[nH]2)cc1	i	i	i	i	i	.	.
OCC1(Cc2ccccc2Cl)CCN(C/C=C/c2ccccc2)CC1	i	i	i	-9.2*	i	94*	83*
CCOC(=O)C1=C(C)N2C(=C(C#N)[C@@H]1c1ccc(C(=O)OC)cc1)SC[C@@]2(O)C(C)(C)C	i	i	i	-9.1*	i	59*	0
CCCCn1c(-c2csc(CCC)c2)n[nH]c1=S	i	i	i	-12*	i	58*	84*
COc1ccc(/C=N/NC(=O)c2ccncc2)cc1CSc1nc2ccccc2s1	i	i	i	i	i	.	.
CSCc1ccc(C(=O)NC(C)c2cnn(-c3ccccn3)c2C)o1 (configuration not stated)	i	i	i	i	i	.	.
CCc1nc(SCC(=O)N2CCCc3ccccc32)c2oc3ccccc3c2n1	i	i	i	-9.4*	i	90*	71*
O=C(NC1CC2CCCC(C1)N2C(=O)Nc1ccc(F)cc1)c1ccccc1 (configuration not stated)	i	i	i	i	i	.	.
CSc1n[nH]c(NC2=CC(=O)CCC2)n1	i	i	i	-7.7*	i	0	0
COC(=O)/C=C1/S/C(=N/NC(=O)c2ccccc2C)NC1=O	i	i	-8.2*	i	i	.	.
COc1ccc(C(=O)NCC(=O)N/N=C(\C)c2ccco2)cc1OC	i	i	i	i	i	.	.
Cc1ccccc1OCC(=O)NC(=S)Nc1ccccc1N1CCN(S(C)(=O)=O)CC1	i	i	i	-9.1*	i	62*	0
CCCSc1ccc([C@H]2N[C@@](C)(C(=O)OC)[C@H]3C(=O)N(C)C(=O)[C@@H]23)cc1	i	i	i	i	i	.	.
c1ccc(CNc2ccccn2)cc1	i	i	i	i	i	.	.
COc1ccc(Br)cc1C(=O)NC(=S)Nc1ccc(CN2CCOCC2)cc1	i	i	i	-9.8*	i	92*	87*
CC(C)OC(=O)c1cccc(-c2ccc(C=O)o2)c1	i	i	i	i	i	.	.
O=C(c1ccco1)N1CCN(c2nc(C3CC3)nc3sc4c(c23)CCCC4)CC1	i	i	i	-8.5*	i	87*	45*
N=c1c2c(-c3ccccc3)c(-c3ccccc3)n(Cc3ccco3)c2ncn1Cc1ccccc1	i	i	i	-11*	i	93*	95*
Cc1cc(C)c(S(=O)(=O)Nc2ccc3c(c2)CCC3)c(C)c1	i	i	i	-10*	i	92*	74*
COc1cc(OC)cc(C(=O)NNC(=O)CN2C(=O)NC(C)(c3ccccc3)C2=O)c1 (configuration not stated)	i	i	i	i	i	.	.
Cc1ccc(-c2nnn(CC(=O)N(c3ccc(F)cc3)C(C(=O)NC3CCCC3)c3ccco3)n2)o1 (configuration not stated)	i	i	i	i	i	.	.
NC(=O)CSc1nc2c(sc(=S)n2-c2ccccc2)c(=O)[nH]1	i	i	i	i	i	.	.
O=C(COC(=O)c1ccc2ccccc2c1)Nc1ncc(C(F)(F)F)cc1Cl	i	i	i	i	i	.	.
SMILES	MrgX1 PAM	MrgX1 agonist	MrgX1 antag	RGS4 pot	RGS4 block	RGS4 act valid	RGS4 act ctr
Cc1ccc(NC(=O)c2cc(-c3cccs3)nc3ccccc23)nc1	i	i	i	-7.9*	i	78*	0
COCCC(=O)N1CCCC(CNS(=O)(=O)c2ccc(OC)cc2)C1 (configuration not stated)	i	i	i	i	i	.	.
O=C(Nc1cccnc1)c1cc(-c2ccc(Br)cc2)nc2ccccc12	i	i	i	-13*	i	92*	76*
COc1cccc(/C=N/n2c(-c3n[nH]c4c3CCC4)n[nH]c2=S)c1O	i	i	i	-9.1*	i	94*	93*
O=C1CCc2ccc(OCCCCN3CCN(c4cccc(Cl)c4Cl)CC3)cc2N1	i	i	i	-9.2*	i	79*	65*
O=C(O)CCS(=O)(=O)c1ccccc1Cl	i	i	i	i	i	.	.
COC(=O)c1ccc(CN2CCN(C3CCCC3)C(CCO)C2)cc1 (configuration not stated)	i	i	i	-9.3*	i	92*	67*
COc1ccc(-c2noc(N3CCCC(C(=O)Nc4ccccc4F)C3)n2)cc1 (configuration not stated)	i	i	i	i	i	.	.
CN(C)CCNc1nc(-c2ccco2)c2c(c1C#N)CC(C)(C)OC2	i	i	i	i	i	.	.
Cc1ccc2oc(=O)c3cc(C(=O)NCCCN4CCc5ccccc5C4)sc3c2c1	i	i	i	-7.7*	i	51*	84*
Fc1cccc(Nc2nc3ccccc3n3nnnc23)c1	i	i	i	i	i	.	.
Cc1cc2c(s1)Nc1ccccc1N=C2N1CCN(C)CC1	i	i	i	-9.5*	i	91*	85*
C=C(C)COc1ccc(-c2[nH]ncc2Oc2ccccc2OCC)c(O)c1	i	i	i	-7.7*	i	91*	92*
C#CCOCCOCCOCCNc1nc(N2CCN(C(=O)CCCCCCCCCCNC(=O)[C@H](CCCCN)n3cc(CCO)nn3)CC2)nc(N2CCN(C(=O)CCCCCCCCCCNC(=O)[C@H](CCCCN)n3cc(C[C@@H](C)CC)nn3)CC2)n1	i	83*	i	.	.	.	.
